# Experimental data reported in article PMC11040122 (Heliyon, 2024).
# Legend:
# [1] = system: Sf9 cells; test: In vitro toxicity / cell growth inhibition rate; type: cell-based, Spodoptera frugiperda; details: MTT assay, 72 h of treatment
# In short: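 Sf9 cells (2 × 10^4 cells/mL) in Grace's medium with 10 % FBS, exposed in triplicate to test compound (0.5–100 μM, from DMSO stocks); DMSO negative control. Incubated at 30 °C, humidified, no CO2, for 3–5 days until control wells near confluent. MTT (5 mg/mL) added for 4 h at 30 °C, formazan dissolved in DMSO, A570 read. IR = (1 − At/Ac) × 100; mean ± SD.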
# [2] = system: SlSCP-2; details: read-out: IC50 values reported for natural compounds; cited from earlier work
Structure (SMILES),%IR At 100 μM (percent inhibition of cell growth rate) [1],IC50 [2]
COc1c(O)cc2oc3cc(O)c(CC=C(C)C)c(O)c3c(=O)c2c1CC=C(C)C [Alpha-mangostin],52.18%,
CCCCC/C=C\C/C=C\C/C=C\C/C=C\CCCC(=O)O [arachidonate],,18.1 µM
CC(C)CCC[C@@H](C)[C@H]1CC[C@H]2[C@@H]3CC=C4C[C@@H](O)CC[C@]4(C)[C@H]3CC[C@]12C [cholesterol],,50.1 µM
CCCCCCCC/C=C\CCCCCCCC(=O)O [oleic acid],,24.4 µM
CCCCCCCCCCCCCCCC(=O)O [palmitic acid],,59.1 µM
CCCCCCCCCCCCCCCCCC(=O)O [stearic acid],,39.8 µM
